# Compound activity as filed in PubChem.
# In the library only some 5.4% were active in any assay of this set; here they are far more common.
# CSC inhib – cancer stem cell viability inhibitors, primary screen, luminescence | cancer stem cell-like cells viability | inhibition, % at 7.5 µM | 300,000 tested, 1.1% active | AID 2717, 2010; in the data active means inhibition above about 75%; tested in HMLE shEcad cells
# SKKanGAS inh – S. pyogenes SKKanGAS growth inhibitors in kanamycin, primary screen, streptokinase expression inhibitor project, SKKanGAS strain, BacTiter-Glo luminescence; AID 1662, 2009; 300,000 tested, 1.3% active; inhibition, % at 7.5 µM; 6 h;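 active means mean replicate score, as percent of positive control median, at least 50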;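 further: strain carries kanamycin resistance gene driven by streptokinase promoter and grows in 40 µg/ml kanamycin; loss of luminescence reflects streptokinase promoter inhibition or plain growth inhibition; 0% = median of DMSO wells and 100% = positive control at its reference dose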
# aSyn UTR inh – MLPCN primary screen, SNCA 5' untranslated region | alpha-synuclein 5'UTR reporter, inhibitor activity | inhibition, % (tested at 7.5 µM) | 300,000 tested, 0.82% active | AID 1813, 2009; in the data active means inhibition above about 60%;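 further: H4 neuroglioblastoma cells stably carrying SNCA 5'UTR luciferase fusion; 0% = DMSO wells and 100% = positive control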
# Mdm2 MdmX PPI – inhibitors of human Mdm2-MdmX association, primary screen, cell-based, luminescence, split luciferase, SaOS-2, uHTS | 330,000 tested, 3% active | SaOS-2 split-luciferase Mdm2/MdmX complementation | inhibition, % at 8 µM | Protein Mdm4 (Homo sapiens) + E3 ubiquitin-protein ligase Mdm2 (Homo sapiens), …;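 active means inhibition of at least 50% at 8 µM in the primary screen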
# Target sequence (O15151 whole entry, looked up): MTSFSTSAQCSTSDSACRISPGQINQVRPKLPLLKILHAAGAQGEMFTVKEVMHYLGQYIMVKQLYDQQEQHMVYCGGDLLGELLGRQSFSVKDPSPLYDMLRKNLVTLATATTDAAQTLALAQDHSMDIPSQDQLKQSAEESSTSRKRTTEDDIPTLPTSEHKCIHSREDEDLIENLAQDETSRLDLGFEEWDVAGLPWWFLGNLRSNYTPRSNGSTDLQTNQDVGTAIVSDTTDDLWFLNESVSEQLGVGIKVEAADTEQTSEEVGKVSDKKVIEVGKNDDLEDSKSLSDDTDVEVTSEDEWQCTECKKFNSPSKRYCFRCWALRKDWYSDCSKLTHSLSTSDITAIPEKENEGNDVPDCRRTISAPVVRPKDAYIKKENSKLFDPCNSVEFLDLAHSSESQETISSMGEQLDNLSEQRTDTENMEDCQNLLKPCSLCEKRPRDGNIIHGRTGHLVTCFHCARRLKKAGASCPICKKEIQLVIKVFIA
# Target sequence (Q00987 whole entry, looked up): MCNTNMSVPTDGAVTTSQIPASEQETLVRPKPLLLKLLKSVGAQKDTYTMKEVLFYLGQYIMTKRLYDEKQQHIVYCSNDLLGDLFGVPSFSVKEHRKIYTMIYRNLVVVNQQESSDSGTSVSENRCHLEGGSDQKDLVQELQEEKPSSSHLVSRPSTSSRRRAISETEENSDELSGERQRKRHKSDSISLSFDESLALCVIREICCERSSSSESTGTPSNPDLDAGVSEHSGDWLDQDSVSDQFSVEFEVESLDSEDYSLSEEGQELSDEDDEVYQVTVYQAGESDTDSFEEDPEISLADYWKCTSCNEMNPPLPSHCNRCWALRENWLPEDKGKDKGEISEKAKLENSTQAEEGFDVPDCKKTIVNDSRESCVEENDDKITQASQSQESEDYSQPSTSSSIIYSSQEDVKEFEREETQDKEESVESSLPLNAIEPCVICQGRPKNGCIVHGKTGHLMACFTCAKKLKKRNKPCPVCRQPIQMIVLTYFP
# T cruzi inh – inhibitors of intracellular T. cruzi growth, primary screen, luminescence, NIH3T3 host cells; T. cruzi beta-gal in NIH3T3, 90 h; inhibition, % (concentration not given with the values); 300,000 tested, 1.4% active; AID 1885, 2009;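 active means mean inhibition across valid replicates above about 55%, limit read from the data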;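 further: signal also drops with host cell toxicity which is not excluded here; 0% = plate median of DMSO wells and 100% = zero luminescence signal; higher percent means less beta-gal luminescence so fewer parasites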
#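 System: Mouse NIH/3T3 fibroblasts infected with β-gal-expressing T. cruzi Tulahuen C4 | Quantity: NIH/3T3 cells, 5,000 per well | Reagent: 5000 reporter trypomastigotes per well | Dosing: Compound pinned at 50 nL/well, DMSO | Schedule: 3 h host attachment, then at least 90 h co-culture | Detection: GalScreen luminescence, 60 min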
# * hit, by the source's call; nt = not tested or not shown.
SMILES,CSC inhib,SKKanGAS inh,aSyn UTR inh,Mdm2 MdmX PPI,T cruzi inh
CC(Sc1nnc(-c2cccnc2)n1N)C(=O)Nc1ccc2c(c1)OCCO2 (configuration not stated),nt,nt,nt,8.4,nt
CCCN1C(=O)c2ccc(C(=O)Nc3ccccc3C(=O)O)cc2C1=O,-11.0,15.5,5.8,-14.6,-10.0
COc1ccc(N2CCc3c(C)nc4c(OC)cc(OC)cc4c32)c(OC)c1,12.2,-0.2,30.8,40.1,58.4*
O=C(NC(Cc1cccc(F)c1)C(=O)O)C1CCCCC1 (configuration not stated),-4.9,nt,nt,-33.1,nt
CCOC(=O)C1CCN(S(=O)(=O)c2ccc3c(c2)N(C(C)=O)CC(C)S3)CC1 (configuration not stated),-5.0,-3.6,1.5,21.2,-7.6
COc1ccc(CCNC(=O)CSc2nc3[nH]ncc3c(=O)[nH]2)cc1OC,-9.4,3.2,-3.3,6.2,2.9
CC(C)c1ccc(NC(=O)c2snc3ccc(Cl)cc23)cc1,79.5*,8.5,-369.5,-75.1,22.5
CC(=O)n1c2c(c3ccccc31)OC(N)=C(C#N)C2c1cccc(Cl)c1Cl (configuration not stated),76.1*,12.0,-42.4,37.4,-5.0
COc1cccc(-c2nc3c(c(=O)[nH]c(=O)n3Cc3ccccc3)n2CCO)c1OC(F)F,6.4,-4.6,28.3,11.7,-0.2
c1ccc(N/N=C(\Cc2nc3ccccc3[nH]2)c2ccccc2)cc1,38.6,26.2,-101.6,4.4,32.3
Cc1cc(C(F)(F)F)nn1CC(=O)Nc1ccc2c(c1)OCO2,-5.7,-3.1,-3.7,0.2,5.3
CCn1c2ccc(F)cc2c2nnc(SCCN3CCCCC3)nc21,7.6,-0.2,5.1,8.7,62.8*
COc1ccc2nc(NC(=O)c3ccccc3F)sc2c1,20.6,8.5,-26.8,-216.4,-0.2
COC(=O)c1ccc(-c2n[nH]c(=O)c3ccccc23)cc1,-6.4,-11.7,3.3,27.6,-12.8
FC(F)(F)c1ccc(C2[C@H]3CN(Cc4cccnc4)[C@H](c4ccccc4)C34CC2(c2cccnc2)C4)cc1 (some centres not stated),101.7*,52.6*,-10.9,44.5,47.8
CC(=O)Nc1ccc(C(=O)OCC(=O)Nc2c(C)n(C)n(-c3ccccc3)c2=O)cc1,-10.4,nt,nt,-17.3,nt
C/C(=N/Nc1ccnc2cc(Cl)ccc12)c1ccc(N)cc1,14.1,2.8,-177.3,13.7,60.2*
CCC(C)(C)n1nnnc1C(c1cc2ccc(OC)cc2[nH]c1=O)N1CCc2ccccc2C1 (configuration not stated),6.8,-0.6,-18.6,9.8,55.5*
COc1ccc(C2CC(c3cccs3)=NN2C(=O)CSc2nc3c(cnn3-c3ccccc3)c(=O)[nH]2)cc1 (configuration not stated),69.6,63.8*,18.7,16.6,17.2
S=c1[nH]nc(-c2cc3c(s2)-c2ccccc2CC3)o1,0.6,73.3*,-123.5,4.4,-28.5
COc1cc2ccccc2cc1C(=O)OCc1nc2ccsc2c(=O)[nH]1,-16.2,nt,nt,4.8,nt
CC(=O)N(CCCN(C)C)CCC(C)CCC=C(C)C (configuration not stated),63.1,-4.3,6.8,-31.3,65.2*
N#Cc1c(Nc2ccccc2)sc(C(=O)c2ccc(F)cc2)c1N,42.3,-2.6,13.7,-19.8,3.6
C=CCn1c(SCC(=O)N2N=C(c3ccco3)CC2c2ccco2)nnc1-c1ccncc1 (configuration not stated),-8.0,-10.5,-23.8,11.2,-10.6
O=S(=O)(c1ccc(NC(=S)N/N=C/c2ccc(O)c(O)c2)cc1)N1CCOCC1,0.9,3.4,11.5,-3.3,-13.7
SMILES,CSC inhib,SKKanGAS inh,aSyn UTR inh,Mdm2 MdmX PPI,T cruzi inh
CCN(CC)C(=O)c1[nH]cnc1C(=O)Nc1ccc(Cl)cc1,-22.2,nt,nt,18.1,nt
COc1cccc(/C=N/NC(=O)c2cc3cc([N+](=O)[O-])ccc3s2)c1O,106.1*,20.8,107.0*,nt,23.3
Cc1nn(-c2ccc(Cl)cc2)c(Cl)c1/C=N/NC(=O)c1ccc(NS(=O)(=O)c2cccs2)cc1,31.9,63.1*,-15.0,14.3,27.9
CCC(c1nnnn1Cc1ccco1)N1CCN(c2cc(Cl)ccc2C)CC1 (configuration not stated),94.3*,7.3,32.8,-6.2,26.7
C=CCNc1oc(-c2cccc(F)c2)nc1C#N,nt,nt,nt,5.7,nt
O=C1C=C(Nc2ccc(F)cc2)c2ccccc2C1=O,112.4*,nt,nt,44.3,nt
COc1ccc2c(c1)[nH]c1c(=O)n(CCCn3ccnc3)cnc12,4.3,-4.1,-15.0,3.4,-0.8
Cc1ccc(C)c(CN2CCCN(Cc3cc(C)ccc3C)S2(=O)=O)c1,nt,72.1*,-4.7,17.7,26.5
O=C(N/N=C/c1ccc2cccc(OCc3ccccc3)c2n1)c1ccc(Br)cc1,11.1,40.7,-5.7,21.4,0.1
Fc1cccc(C[n+]2csc3ccccc32)c1,nt,14.6,-30.5,-17.5,54.5*
COc1ccc(CN(C)c2ncnc3sccc23)c(OC)c1OC,77.0*,-3.6,-8.9,32.4,20.8
CCC(=O)/C=C1/Sc2ccc(OC)cc2N1CCO,-6.4,-5.9,-6.8,-4.0,-16.1
Cc1cc(COC(=O)C2N3C(=O)[C@@H](NC(=O)COc4ccccc4)[C@H]3SC2(C)C)on1 (some centres not stated),4.9,102.8*,-6.5,6.1,0.6
Cc1nc(N2CCC(C)CC2)c2c(C)c(C(=O)Nc3cccc(C(F)(F)F)c3)sc2n1,27.8,21.0,20.4,19.4,38.1
Clc1cccc(/C(Cc2nc3ccccc3[nH]2)=N\Nc2ccccc2)c1,54.2,92.7*,-63.5,-34.4,4.5
CCCCCCSc1ccc([C@H]2N[C@@](C)(C(=O)OC)[C@H]3C(=O)N(CC)C(=O)[C@@H]23)cc1,77.6*,7.2,2.1,2.7,16.6
C[C@H]1COC(=O)[C@H](Cc2ccc(F)cc2)C/C=C\C[C@@H](CC(=O)N(CCO)Cc2ccccc2)C(=O)N1,-13.2,nt,nt,14.6,nt
CC1=C(C(=O)Nc2ccccc2F)C(c2ccsc2)C2=C(CC(C)(C)CC2=O)N1 (configuration not stated),47.9,12.8,33.0,45.8,-12.1
O=C(CN1C(=O)NC2(CCOc3ccccc32)C1=O)NCc1ccccc1 (configuration not stated),-9.7,nt,nt,17.9,nt
O=C(N/N=C/c1ccc(Br)s1)c1ccco1,-5.3,0.0,-100.4,-21.8,-15.5
Cc1ccc(C(=O)COC(=O)CCC(=O)NC2CCCCC2)cc1C,-19.7,-8.2,10.9,6.4,-2.2
CCC1CCCCN1c1cc(C)nc2cc(-c3cccc(C)c3)nn12 (configuration not stated),nt,57.1*,17.2,27.0,43.3
COc1ccc(/C=C2\SC(=O)N(CCC(=O)Nc3ccccc3)C2=O)cc1OC,-5.0,-11.7,82.0*,49.9,0.5
C=C(C)COc1ccc(-c2nc(N)ncc2-c2ccc(OC)c(OC)c2)c(O)c1,1.7,-3.5,44.8,40.1,46.0
Cn1c(-c2ccsc2)c(-c2cccs2)c2cc(Br)ccc21,80.5*,nt,nt,29.2,nt
